# Activity calls are given as the source filed them. The calls are words filed in the database; no cut-off is given here.
# Tests used:
# [1] = target: T1, Acetylcholinesterase (Homo sapiens, UniProt P22303); assay: Inhibition of human erythrocyte AChE using acetylthiocholine as substrate measured after 5 mins by Ellman's method
# [2] = target: T2, Cholinesterase (Homo sapiens, UniProt P06276); assay: Inhibition of human plasma BuChE using butyrylthiocholine as substrate measured after 5 mins by Ellman's method
# T2 sequence (P06276 whole entry): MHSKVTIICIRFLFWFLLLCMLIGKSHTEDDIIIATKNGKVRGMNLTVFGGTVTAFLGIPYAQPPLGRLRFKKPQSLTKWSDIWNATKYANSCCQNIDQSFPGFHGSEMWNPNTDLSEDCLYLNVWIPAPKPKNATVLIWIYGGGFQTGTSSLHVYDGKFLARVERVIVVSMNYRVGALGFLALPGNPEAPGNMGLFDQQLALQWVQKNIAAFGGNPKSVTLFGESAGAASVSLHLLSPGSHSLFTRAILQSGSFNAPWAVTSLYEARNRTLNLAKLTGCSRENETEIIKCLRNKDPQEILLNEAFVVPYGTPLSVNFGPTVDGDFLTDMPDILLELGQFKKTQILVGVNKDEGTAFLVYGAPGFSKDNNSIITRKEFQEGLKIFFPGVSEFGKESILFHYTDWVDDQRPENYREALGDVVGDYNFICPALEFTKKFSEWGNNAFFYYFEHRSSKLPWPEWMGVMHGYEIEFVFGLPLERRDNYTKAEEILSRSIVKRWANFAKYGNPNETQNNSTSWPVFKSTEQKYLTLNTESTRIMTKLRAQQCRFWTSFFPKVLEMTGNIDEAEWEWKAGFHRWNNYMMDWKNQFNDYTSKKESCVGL
# [3] = species: Homo sapiens; assay: Selectivity ratio of IC50 for human erythrocyte AChE to IC50 for human plasma BuChE
# Procedure, shortened: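 Ellman assay used cholinesterases from human blood. Inhibitor at five concentrations was pre-incubated 5 min at 37 °C in phosphate buffer pH 8 with DTNB (3.5 mM stock) and acetylthiocholine iodide substrate (7 mM stock). The reaction was started with enzyme and read as absorbance increase at 412 nm. Each run was done twice. The ratio is derived from the AChE and BuChE IC50 values.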
# [4] = target: T1, Acetylcholinesterase; assay: Non competitive inhibition of human erythrocyte AChE using varying levels of acetylthiocholine iodide as substrate by Lineweaver-Burk plot analysis
# [5] = target: T2, Cholinesterase; assay: Non competitive inhibition of human plasma BuChE using varying levels of butyrylthiocholine iodide as substrate by Lineweaver-Burk plot analysis
# [6] = test system: MCF7; assay: Cytotoxicity against human MCF7 cells after 48 hrs by MTT assay; assay type: ADME, cell-based; details: MCF7, 48 h
# [7] = test system: SH-SY5Y; assay: Cytotoxicity against human SH-SY5Y cells measured after 48 hrs by MTT assay; assay type: ADME, cell-based
# [8] = test system: HFF; assay: Cytotoxicity against HFF cells assessed as reduction in cell viability incubated for 48 hrs by MTT assay; assay type: ADME, cell-based; details: Homo sapiens
# [9] = target: T1, Acetylcholinesterase
# [10] = target: T2, Cholinesterase; assay: Inhibition of human plasma BuChE at 100 uM using butyrylthiocholine as substrate measured after 5 mins by Ellman's method relative to control
# Procedure, shortened: (§1)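 Ellman spectrophotometric assay using cholinesterases from human blood. The 1 ml medium held pH 8 phosphate buffer, DTNB (3.5 mM stock), thiocholine substrate (7 mM stock) and inhibitor. It was preincubated 5 min at 37 °C, then started by adding enzyme. Absorbance increase was read at 412 nm over 5 min intervals against control cuvettes. Each experiment was run twice.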
# [11] = target: T1, Acetylcholinesterase; assay: Mixed type inhibition of human erythrocyte AChE using varying levels of acetylthiocholine iodide as substrate by Lineweaver-Burk plot analysis
# [12] = test system: PC-12; assay: Protection against amyloid beta (1 to 42)-induced toxicity in rat PC-12 cells assessed as increase in cell viability measured after 24 hrs by transmission electron microscopy; assay type: functional, cell-based
# Procedure, shortened: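 PC12 cells incubated with 5 μM Aβ(1-42), with or without compound at 1 or 10 μM, at 37 °C for 24 h. Cell morphology and viability were compared by transmission electron microscopy.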
# [13] = test system: PC-12; assay: Antioxidant activity in amyloid beta (1 to 42)-induced oxidative stress in rat PC-12 cells assessed as reduction in ROS formation by measuring apoptotic index at 1 uM measured after 24 hrs by DAPI staining based TUNEL assay (reference value: 60 +/- 10); assay type: functional
# [14] = test system: PC-12; assay: Antioxidant activity in amyloid beta (1 to 42)-induced oxidative stress in rat PC-12 cells assessed as reduction in ROS formation by measuring apoptotic index at 10 uM measured after 24 hrs by DAPI staining based TUNEL assay (reference value: 60 +/- 10); assay type: functional
# [15] = test system: PC-12; assay: Antioxidant activity in amyloid beta (1 to 42)-induced oxidative stress in rat PC-12 cells assessed as reduction in ROS formation by measuring DCF fluorescence intensity at 1 uM measured after 24 hrs by DCFH-DA staining based fluorescence spectrophotometric assay (reference value: 51 +/- 11); assay type: functional
# [16] = test system: PC-12; assay: Antioxidant activity in amyloid beta (1 to 42)-induced oxidative stress in rat PC-12 cells assessed as reduction in ROS formation by measuring DCF fluorescence intensity at 10 uM measured after 24 hrs by DCFH-DA staining based fluorescence spectrophotometric assay (reference value: 51 +/- 11); assay type: functional
# [17] = test system: PC-12; assay: Antioxidant activity in amyloid beta (1 to 42)-induced oxidative stress in rat PC-12 cells assessed as reduction in ROS formation measured after 24 hrs by DCFH-DA staining based fluorescence spectrophotometric assay; assay type: functional, cell-based
# Procedure, shortened: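 Intracellular ROS: PC12 cells given 5 μM Aβ(1-42) with or without compound (1 or 10 μM), then loaded with 10 μM DCFH-DA for 5 min at room temperature. DCF fluorescence read at ex 485/em 530 nm, with DAPI counterstain (ex 358/em 461) for microscopy.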
# [18] = test system: PC-12; assay: Antioxidant activity in amyloid beta (1 to 42)-induced oxidative stress in rat PC-12 cells assessed as reduction in ROS formation measured after 24 hrs by DAPI staining based TUNEL assay; assay type: functional, cell-based
# Procedure, shortened: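 Aβ(1-42) (5 μM) treated PC12 cells, with compound at 1 or 10 μM, fixed in 4% paraformaldehyde (1 h), blocked with […], then permeabilized with 0.1% Triton X-100/0.1% sodium citrate on ice. TUNEL reaction 60 min at 37 °C, DAPI nuclear counterstain, imaged by fluorescence/confocal microscopy.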
# [19] = test system: PC-12; assay: Cytoprotective activity against amyloid beta (1 to 42)-induced toxicity in rat PC-12 cells assessed as decrease in MDA level measured after 8 hrs by TBARS assay; assay type: functional, cell-based
# Procedure, shortened: (§2)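 Cells seeded in six-well plates, exposed to 5 μM Aβ(1-42) with or without compound (1 or 10 μM) for 8 h. They were collected and sonicated on ice, then lysed with SDS. TBA reagent added and heated at 95 °C for 45-60 min. MDA read by TBARS absorbance at 535 nm.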
# [20] = test system: PC-12; assay: Cytoprotective activity against amyloid beta (1 to 42)-induced toxicity in rat PC-12 cells assessed as decrease in MDA level at 1 to 10 uM measured after 8 hrs by TBARS assay relative to control; assay type: functional; design: scale not given: the % may be the effect or the level left; details: dose 1-10 µM; procedure, shortened: as §2
# [21] = test system: PC-12; assay: Cytoprotective activity against amyloid beta (1 to 42)-induced toxicity in rat PC-12 cells assessed as decrease in LDH level by spectrophotometric assay; assay type: functional, cell-based
# Procedure, shortened: (§3)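 PC12 cells exposed to 5 μM Aβ(1-42) in serum-free DMEM 24 h at 37 °C, then compound (1 or 10 μM) added for 24 h. LDH in culture medium measured as rate of NADH oxidation (pyruvate→lactate), read as absorbance decrease at 340 nm. Expressed as leakage into medium relative to total LDH.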
# [22] = test system: PC-12; assay: Cytoprotective activity against amyloid beta (1 to 42)-induced toxicity in rat PC-12 cells assessed as decrease in LDH level at 1 uM by spectrophotometric assay relative to control; assay type: functional; design: scale not given: the % may be the effect or the level left; procedure, shortened: as §3
# [23] = test system: PC-12; assay: Cytoprotective activity against amyloid beta (1 to 42)-induced toxicity in rat PC-12 cells assessed as decrease in LDH level at 10 uM by spectrophotometric assay relative to control; assay type: functional; design: scale not given: the % may be the effect or the level left; procedure, shortened: as §3
# [24] = test system: PC-12; assay: Antioxidant activity in amyloid beta (1 to 42)-induced oxidative stress in rat PC-12 cells assessed as increase in TAC level at 1 to 10 uM in presence of ABTS by spectrophotometric assay; assay type: functional, cell-based; details: dose 1-10 µM
# Procedure, shortened: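 Total antioxidant capacity measured with the ABTS/myoglobin method: 10 mM PBS pH 7.2, myoglobin, ABTS (300 μM final) and diluted sample or Trolox held 3 min at 25 °C. The reaction was started and absorbance read at 450 nm for 5 min at 25 °C. Cells were treated with 5 μM Aβ(1-42) with or without compound.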
# [25] = test system: PC-12; assay: Antiinflammatory activity in amyloid beta (1 to 42)-induced cytokine production in rat PC-12 cells assessed as decrease in IL-1beta mRNA level by SYBR green dye based RT-PCR analysis; assay type: functional, cell-based
# Procedure, shortened: (§4)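 PC12 cells (7-day cultures, DMEM with 7% FBS, 7% horse serum) exposed to 5 μM Aβ(1-42) in serum-free DMEM for 24 h at 37 °C, 5% CO2, then compound at 1 or 10 μM for 24 h. Total RNA isolated, reverse transcribed, and IL-1β and TNF-α mRNA quantified by SYBR Green real-time PCR; 2^-ΔΔCT method relative to β-actin.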
# [26] = test system: PC-12; assay: Antiinflammatory activity in amyloid beta (1 to 42)-induced cytokine production in rat PC-12 cells assessed as decrease in TNFalpha mRNA level by SYBR green dye based RT-PCR analysis; assay type: functional, cell-based; procedure, shortened: as §4
# [27] = target: T1, Acetylcholinesterase; assay: Inhibition of human erythrocyte AChE at 100 uM using acetylthiocholine as substrate measured after 5 mins by Ellman's method relative to control; procedure, shortened: as §1
# T1 sequence (P22303 whole entry): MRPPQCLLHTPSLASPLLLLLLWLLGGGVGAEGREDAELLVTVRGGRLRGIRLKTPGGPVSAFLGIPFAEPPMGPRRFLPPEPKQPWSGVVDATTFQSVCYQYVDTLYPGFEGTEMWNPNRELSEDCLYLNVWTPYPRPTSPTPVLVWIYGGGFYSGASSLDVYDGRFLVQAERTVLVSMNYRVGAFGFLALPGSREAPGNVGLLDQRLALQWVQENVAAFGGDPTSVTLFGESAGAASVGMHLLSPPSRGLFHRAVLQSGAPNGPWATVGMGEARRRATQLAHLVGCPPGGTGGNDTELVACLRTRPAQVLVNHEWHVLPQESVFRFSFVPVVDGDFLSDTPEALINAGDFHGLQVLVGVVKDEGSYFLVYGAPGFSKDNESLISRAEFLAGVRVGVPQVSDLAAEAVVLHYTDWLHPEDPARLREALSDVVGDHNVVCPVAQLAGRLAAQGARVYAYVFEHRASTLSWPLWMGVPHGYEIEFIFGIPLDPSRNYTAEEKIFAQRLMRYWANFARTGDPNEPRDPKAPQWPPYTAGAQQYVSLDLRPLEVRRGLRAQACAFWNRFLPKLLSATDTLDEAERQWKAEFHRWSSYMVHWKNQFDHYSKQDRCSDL
compound,measurement,setting,value
COc1cc2c(cc1OC)C(=O)/C(=C/c1ccc(N3CC[N+](C)(Cc4ccccc4)CC3)cc1)C2,IC50,[1],370 nM
same,IC50,[2],0.43 µM
same,Ratio IC50,[3],0.86
same,Ki,[4],500 nM
same,Ki,[5],400 nM
same,IC50,[6],1200 nM
same,IC50,[7],1280 nM
same,IC50,[8],2400 nM
same,Kinact,[9],0.5 µM
COc1cc2c(cc1OC)C(=O)/C(=C/c1ccc(N3CC[N+](C)(Cc4cccc(Br)c4)CC3)cc1)C2,IC50,[1],1990 nM
same,IC50,[2],0.65 µM
same,Ratio IC50,[3],3.06
COc1cc2c(cc1OC)C(=O)/C(=C/c1ccc(N3CCN(C)CC3)cc1)C2,IC50,[1],320 nM
same,inhibition,[10],23.9%
CCC[N+]1(C)CCN(c2ccc(/C=C3\Cc4cc(OC)c(OC)cc4C3=O)cc2)CC1,IC50,[1],2150 nM
same,IC50,[2],20.2 µM
same,Ratio IC50,[3],0.11
COc1cc2c(cc1OC)C(=O)/C(=C/c1ccc(N3CC[N+](C)(Cc4ccccc4Cl)CC3)cc1)C2,IC50,[1],480 nM
same,IC50,[2],2.16 µM
same,Ratio IC50,[3],0.22
CCCC[N+]1(C)CCN(c2ccc(/C=C3\Cc4cc(OC)c(OC)cc4C3=O)cc2)CC1,IC50,[1],540 nM
same,IC50,[2],21.6 µM
same,Ratio IC50,[3],0.02
C=CC[N+]1(C)CCN(c2ccc(/C=C3\Cc4cc(OC)c(OC)cc4C3=O)cc2)CC1,IC50,[1],430 nM
same,IC50,[2],25.2 µM
same,Ratio IC50,[3],0.02
CCCCCC[N+]1(C)CCN(c2ccc(/C=C3\Cc4cc(OC)c(OC)cc4C3=O)cc2)CC1,IC50,[1],4250 nM
same,IC50,[2],3.6 µM
same,Ratio IC50,[3],1.18
COc1cc2c(cc1OC)C(=O)/C(=C/c1ccc(N3CC[N+](C)(Cc4ccccn4)CC3)cc1)C2,IC50,[1],380 nM
same,IC50,[2],3.24 µM
same,Ratio IC50,[3],0.12
COc1cc2c(cc1OC)C(=O)/C(=C/c1ccc(N3CC[N+](C)(Cc4cccc(Cl)c4)CC3)cc1)C2.[Br-],IC50,[1],320 nM
same,IC50,[2],0.43 µM
same,Ratio IC50,[3],0.74
same,Ki,[5],500 nM
same,Ki,[11],1000 nM
same,Kinact,[11],0.5 µM
same,IC50,[6],1520 nM
same,IC50,[7],1230 nM
same,IC50,[8],1980 nM
same,Activity,[12],Dose-dependent effect
same,Activity_index,[13],50
same,Activity_index,[14],35
same,Flu intensity,[15],51
same,Flu intensity,[16],38
same,Activity,[17],Dose-dependent effect
same,Activity,[18],Dose-dependent effect
same,Activity,[19],Dose-dependent effect
same,Activity,[20],40.4%
same,Activity,[21],Dose-dependent effect
same,Activity,[22],16.6%
same,Activity,[23],27.5%
same,Activity,[24],Active
same,Activity,[25],Dose-dependent effect
same,Activity,[26],Dose-dependent effect
COc1cc2c(cc1OC)C(=O)/C(=C/c1ccc(OCCBr)cc1)C2,inhibition,[27],6.16%
same,inhibition,[10],5.16%
CCCCC[N+]1(C)CCN(c2ccc(/C=C3\Cc4cc(OC)c(OC)cc4C3=O)cc2)CC1,IC50,[1],540 nM
same,IC50,[2],3.24 µM
same,Ratio IC50,[3],0.17
COc1cc2c(cc1OC)C(=O)/C(=C/c1ccc(OCCCCBr)cc1)C2,inhibition,[27],27.8%
same,inhibition,[10],0%
COc1cc2c(cc1OC)C(=O)/C(=C/c1ccc(N3CC[N+](C)(Cc4ccccc4Br)CC3)cc1)C2,IC50,[1],540 nM
same,IC50,[2],1.4 µM
same,Ratio IC50,[3],0.38
COc1cc2c(cc1OC)C(=O)/C(=C/c1ccc(N3CC[N+](C)(Cc4ccc(Br)cc4)CC3)cc1)C2,IC50,[1],2550 nM
same,IC50,[2],4.6 µM
same,Ratio IC50,[3],0.55
COc1cc2c(cc1OC)C(=O)/C(=C/c1ccc(N3CC[N+](C)(CCO)CC3)cc1)C2,IC50,[1],1100 nM
same,IC50,[2],6.48 µM
same,Ratio IC50,[3],0.17

# From ChEMBL document CHEMBL4765271, “Design, synthesis and biological evaluation of 2,3-dihydro-5,6-dimethoxy-1H-inden-1-one and piperazinium salt hybrid derivatives as hAChE and hBuChE enzyme inhibitors” (Eur J Med Chem, 2020)
